# From ChEMBL document CHEMBL1156026, “Design and synthesis of pyridazinone-based 5-HT(2C) agonists” (Bioorg Med Chem Lett, 2009)
# Assays:
# [1] = molecular target: T1, 5-hydroxytryptamine receptor 2C (Homo sapiens) (UniProt P28335); test: (§1) Agonist activity at human recombinant 5HT2C receptor expressed in CHOK1 cells assessed as induction of calcium mobilization by FLIPR assay; type: functional, cell-based; details: CHO-K1
# T1 sequence (whole entry): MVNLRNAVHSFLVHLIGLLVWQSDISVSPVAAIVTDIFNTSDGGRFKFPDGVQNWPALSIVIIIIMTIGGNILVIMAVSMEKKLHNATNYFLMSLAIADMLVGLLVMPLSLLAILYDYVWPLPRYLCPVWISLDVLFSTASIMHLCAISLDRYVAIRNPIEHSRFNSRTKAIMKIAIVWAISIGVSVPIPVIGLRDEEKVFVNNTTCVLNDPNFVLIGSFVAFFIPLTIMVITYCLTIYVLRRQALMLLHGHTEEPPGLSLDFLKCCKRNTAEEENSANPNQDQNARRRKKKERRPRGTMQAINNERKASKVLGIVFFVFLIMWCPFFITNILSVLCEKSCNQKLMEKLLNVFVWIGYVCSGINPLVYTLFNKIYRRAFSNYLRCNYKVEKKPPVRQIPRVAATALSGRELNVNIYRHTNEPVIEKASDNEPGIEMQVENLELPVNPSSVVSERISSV
# [2] = molecular target: T2, 5-hydroxytryptamine receptor 2C (Homo sapiens, UniProt P28335); test: as §1; type: functional, cell-based, CHO-K1
# T2 sequence (P28335 whole entry): T1 sequence (whole entry)
# [3] = molecular target: T2, 5-hydroxytryptamine receptor 2C; test: Displacement of [3H]meselurgine from human recombinant 5HT2C receptor expressed in Swiss mouse 3T3 cells by SPA; type: cell-based
# How it was run: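 Competition binding against [3H]-meselurgine at the human 5-HT2C receptor, read by scintillation proximity assay, using membrane preparations made from Swiss 3T3 cells expressing the recombinant receptor.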
# [4] = molecular target: 5-hydroxytryptamine receptor 2A (Homo sapiens, UniProt P28223); test: Agonist activity at human recombinant 5HT2A receptor expressed in Swiss mouse 3T3 cells assessed as induction of calcium mobilization by FLIPR assay; type: functional, cell-based; details: for Emax: NIH3T3
# [5] = molecular target: 5-hydroxytryptamine receptor 2B (Homo sapiens, UniProt P41595); test: Agonist activity at human recombinant 5HT2B receptor expressed in Swiss mouse 3T3 cells assessed as induction of calcium mobilization by FLIPR assay; type: functional, cell-based; details: for Emax: NIH3T3
# [6] = Efflux ratio of permeability across MDCK cell membrane; type: ADME, cell-based, Canis lupus familiaris; details: dog
# [7] = Metabolic stability in human liver microsomes; type: ADME, Microsome; details: read-out: Stability
# [8] = Lipophilicity, log D at pH 7.4; type: physicochemical; details: buffer
# [9] = tested on: Canis familiaris; test: Plasma concentration in continuous iv dosed dog; type: ADME, organism-based, Canis lupus familiaris; details: in vivo
# [10] = molecular target: 5-hydroxytryptamine receptor 1B (Homo sapiens) (UniProt P28222); test: Binding affinity to human 5HT1B receptor
# [11] = molecular target: 5-hydroxytryptamine receptor 1D (Homo sapiens) (UniProt P28221); test: Binding affinity to human 5HT1D receptor
# [12] = molecular target: 5-hydroxytryptamine receptor 6 (Homo sapiens) (UniProt P50406); test: Binding affinity to human 5HT6 receptor
# [13] = molecular target: T3, B2 bradykinin receptor (Homo sapiens) (UniProt P30411); test: Binding affinity to human bradykinin B2 receptor
# T3 sequence (whole entry): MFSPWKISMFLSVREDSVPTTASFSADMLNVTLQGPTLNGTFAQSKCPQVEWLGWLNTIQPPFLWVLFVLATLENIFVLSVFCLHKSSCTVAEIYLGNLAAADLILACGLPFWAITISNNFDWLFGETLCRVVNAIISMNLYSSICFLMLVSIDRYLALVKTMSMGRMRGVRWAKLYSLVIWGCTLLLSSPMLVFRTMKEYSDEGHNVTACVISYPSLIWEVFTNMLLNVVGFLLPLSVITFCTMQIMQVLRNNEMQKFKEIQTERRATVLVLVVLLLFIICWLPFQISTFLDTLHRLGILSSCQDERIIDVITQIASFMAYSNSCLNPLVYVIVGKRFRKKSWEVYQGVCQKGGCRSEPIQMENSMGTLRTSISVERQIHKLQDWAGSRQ
# [14] = molecular target: GABA-A receptor; agonist GABA site (Homo sapiens) (UniProt P14867+P47870+P28472+P48169+P34903+P18505+P47869+P31644+Q16445); test: Binding affinity to human GABAA receptor; type: protein-complex assay
# [15] = tested on: Canis familiaris; test: Increase in urethral pressure in continuous iv dosed dog model of stress urinary incontinence; type: functional, Canis lupus familiaris, Urethra
# Sequence of 5-hydroxytryptamine receptor 2A (P28223 whole entry): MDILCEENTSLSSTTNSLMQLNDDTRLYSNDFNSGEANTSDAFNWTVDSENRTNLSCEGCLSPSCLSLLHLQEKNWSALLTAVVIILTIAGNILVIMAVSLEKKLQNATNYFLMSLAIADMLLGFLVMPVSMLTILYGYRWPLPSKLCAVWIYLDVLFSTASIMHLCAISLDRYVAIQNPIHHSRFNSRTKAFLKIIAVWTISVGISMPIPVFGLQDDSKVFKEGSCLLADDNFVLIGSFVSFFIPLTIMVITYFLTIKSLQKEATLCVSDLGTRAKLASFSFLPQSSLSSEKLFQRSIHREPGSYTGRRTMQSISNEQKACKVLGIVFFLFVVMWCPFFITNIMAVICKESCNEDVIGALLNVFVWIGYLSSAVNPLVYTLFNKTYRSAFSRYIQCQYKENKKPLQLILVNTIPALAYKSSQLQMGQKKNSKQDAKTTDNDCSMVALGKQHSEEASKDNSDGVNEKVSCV
# Sequence of 5-hydroxytryptamine receptor 2B (P41595 whole entry): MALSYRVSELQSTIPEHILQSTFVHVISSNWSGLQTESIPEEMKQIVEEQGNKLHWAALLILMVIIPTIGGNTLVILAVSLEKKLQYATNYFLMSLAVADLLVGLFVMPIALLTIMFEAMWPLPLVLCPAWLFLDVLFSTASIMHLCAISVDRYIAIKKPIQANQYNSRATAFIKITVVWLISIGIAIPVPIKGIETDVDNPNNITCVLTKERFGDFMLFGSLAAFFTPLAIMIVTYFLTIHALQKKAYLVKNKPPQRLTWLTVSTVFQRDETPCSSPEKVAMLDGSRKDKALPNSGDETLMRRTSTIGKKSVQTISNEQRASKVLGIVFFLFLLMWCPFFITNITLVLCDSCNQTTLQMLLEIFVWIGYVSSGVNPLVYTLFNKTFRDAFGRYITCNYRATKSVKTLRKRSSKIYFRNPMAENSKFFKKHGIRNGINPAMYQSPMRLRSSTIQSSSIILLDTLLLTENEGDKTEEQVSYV
# Sequence of 5-hydroxytryptamine receptor 1D (Homo sapiens) (P28221 whole entry): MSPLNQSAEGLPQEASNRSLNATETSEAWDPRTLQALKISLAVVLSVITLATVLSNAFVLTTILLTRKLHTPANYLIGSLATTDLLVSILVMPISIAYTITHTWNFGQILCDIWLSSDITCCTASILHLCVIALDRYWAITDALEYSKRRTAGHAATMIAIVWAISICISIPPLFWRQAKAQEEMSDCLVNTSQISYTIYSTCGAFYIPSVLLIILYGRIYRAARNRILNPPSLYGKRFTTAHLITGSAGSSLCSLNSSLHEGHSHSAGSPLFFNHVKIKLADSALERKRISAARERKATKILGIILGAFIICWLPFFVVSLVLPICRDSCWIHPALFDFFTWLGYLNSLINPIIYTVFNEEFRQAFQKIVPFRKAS
# Sequence of 5-hydroxytryptamine receptor 6 (Homo sapiens) (P50406 whole entry): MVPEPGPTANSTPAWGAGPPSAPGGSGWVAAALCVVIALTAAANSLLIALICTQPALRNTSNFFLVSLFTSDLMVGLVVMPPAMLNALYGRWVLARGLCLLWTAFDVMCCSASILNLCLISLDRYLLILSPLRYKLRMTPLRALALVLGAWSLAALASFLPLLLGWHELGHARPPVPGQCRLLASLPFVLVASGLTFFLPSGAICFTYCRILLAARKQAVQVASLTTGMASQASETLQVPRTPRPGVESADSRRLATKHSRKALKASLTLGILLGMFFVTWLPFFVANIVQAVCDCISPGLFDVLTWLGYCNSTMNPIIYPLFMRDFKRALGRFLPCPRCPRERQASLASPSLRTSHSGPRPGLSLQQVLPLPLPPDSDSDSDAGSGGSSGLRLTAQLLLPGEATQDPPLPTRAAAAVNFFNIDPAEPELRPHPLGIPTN
# Sequence of 5-hydroxytryptamine receptor 1B (Homo sapiens) (P28222 whole entry): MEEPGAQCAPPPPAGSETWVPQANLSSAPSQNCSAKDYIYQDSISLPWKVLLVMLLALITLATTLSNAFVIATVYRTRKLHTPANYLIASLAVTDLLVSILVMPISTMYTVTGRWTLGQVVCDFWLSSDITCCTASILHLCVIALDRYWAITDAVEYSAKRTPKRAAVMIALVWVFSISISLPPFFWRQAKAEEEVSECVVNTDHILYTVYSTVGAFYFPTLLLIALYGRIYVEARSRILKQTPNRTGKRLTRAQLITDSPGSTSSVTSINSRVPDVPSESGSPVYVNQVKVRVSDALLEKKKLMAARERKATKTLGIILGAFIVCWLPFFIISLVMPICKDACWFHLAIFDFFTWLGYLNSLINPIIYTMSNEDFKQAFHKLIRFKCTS
structure (smiles),measurement,setting,value
C[C@@H](Cn1nc(N2CCNCC2)ccc1=O)Oc1ccccc1Cl,Emax,[1],87%
same,EC50,[2],360 nM
C[C@@H](COc1ccccc1Cl)n1nc(N2CCNCC2)ccc1=O,Emax,[1],77%
same,EC50,[2],25 nM
same,Ki,[3],728 nM
same,EC50,[4],65 nM
same,Emax,[4],69%
same,EC50,[5],506 nM
same,Emax,[5],30%
C[C@H](COc1ccccc1Cl)n1nc(N2CCNCC2)ccc1=O,Emax,[1],55%
same,EC50,[2],> 1920 nM
C[C@H](Cn1nc(N2CCNCC2)ccc1=O)Oc1ccccc1Cl,Emax,[1],53%
same,EC50,[2],858 nM
C[C@@H]1CNCCN1c1ccc(=O)n(CCOc2ccccc2Cl)n1,Emax,[1],51%
same,EC50,[2],25 nM
same,efflux ratio,[6],6
same,microsomal CLint,[7],9.8 µL/min/mg
same,logD,[8],0.9
same,Ki,[3],325 nM
same,EC50,[4],114 nM
same,Emax,[4],42%
same,EC50,[5],> 10000 nM
COc1ccccc1OCCn1nc(N2CCNCC2)ccc1=O,EC50,[2],> 10000 nM
O=c1ccc(N2CCNCC2)nn1CCOc1ccccc1C(F)(F)F,Emax,[1],45%
same,EC50,[2],47 nM
same,Ki,[3],424 nM
same,EC50,[4],1090 nM
same,Emax,[4],49%
same,EC50,[5],> 10000 nM
Clc1ccccc1CCOc1cncc(N2CCNCC2)n1,Emax,[1],69%
same,EC50,[2],10 nM
same,efflux ratio,[6],2
same,microsomal CLint,[7],94 µL/min/mg
same,logD,[8],2.2
same,EC50,[4],308 nM
same,Emax,[4],56%
same,EC50,[5],187 nM
same,Emax,[5],42%
O=c1c2c(c(N3CCNCC3)nn1CCOc1ccccc1Cl)CCC2,EC50,[2],> 10000 nM
O=c1ccc(N2CCNCC2)nn1CCOc1ccccc1,EC50,[2],> 10000 nM
C[C@H]1CN(c2ccc(=O)n(CCOc3ccccc3Cl)n2)CCN1,EC50,[2],> 10000 nM
Cc1cc(=O)n(CCOc2ccccc2Cl)nc1N1CCNCC1,Emax,[1],31%
same,EC50,[2],510 nM
CC[C@@H]1CNCCN1c1ccc(=O)n(CCOc2ccccc2Cl)n1,Emax,[1],41%
same,EC50,[2],407 nM
N#Cc1ccccc1OCCn1nc(N2CCNCC2)ccc1=O,Emax,[1],69%
same,EC50,[2],114 nM
O=c1ccc(N2CCNCC2)nn1CCOc1cccc(Cl)c1Cl,EC50,[2],> 2130 nM
Cc1ccccc1OCCn1nc(N2CCNCC2)ccc1=O,Emax,[1],36%
same,EC50,[2],> 4550 nM
O=c1ccc(N2CCNCC2)nn1CCOc1cccc(Cl)c1,EC50,[2],> 10000 nM
Cc1cc(N2CCNCC2)nn(CCOc2ccccc2Cl)c1=O,EC50,[2],> 10000 nM
C[C@H]1CNCCN1c1ccc(=O)n(CCOc2ccccc2Cl)n1,EC50,[2],> 10000 nM
O=CC1CNCCN1c1ccc(=O)n(CCOc2ccccc2Cl)n1 (stereo not given),EC50,[2],> 9980 nM
O=c1ccc(N2CCNCC2)nn1CCOc1ccccc1Cl,Emax,[1],58%
same,EC50,[2],164 nM
same,efflux ratio,[6],5
same,microsomal CLint,[7],< 7 µL/min/mg
same,logD,[8],0.6
same,Ki,[3],1600 nM
same,EC50,[4],254 nM
same,Emax,[4],41%
same,EC50,[5],> 10000 nM
C[C@@H]1CNCCN1c1ccc(=O)n(CCOc2ccccc2C(F)(F)F)n1,Emax,[1],51%
same,EC50,[2],11 nM
same,Ki,[3],89 nM
same,EC50,[4],41 nM
same,Emax,[4],61%
same,EC50,[5],> 2610 nM
same,concentration,[9],52 nM
same,Activity,[10],< 1000 nM
same,Activity,[11],< 1000 nM
same,Activity,[12],< 1000 nM
same,Activity,[13],< 1000 nM
same,Activity,[14],< 1000 nM
same,Activity,[15],>20%
O=c1ccc(N2CCNCC2)nn1CCOc1ccc(Cl)cc1,EC50,[2],> 10000 nM
O=c1ccc(N2CCNCC2)nn1CCOc1ccccc1Br,Emax,[1],34%
same,EC50,[2],101 nM
Clc1cccc(N2CCNCC2)c1,Emax,[4],58%
